Measurements reported in ChEMBL document CHEMBL4028848, “Discovery of N-{4-[5-(4-Fluorophenyl)-3-methyl-2-methylsulfanyl-3H-imidazol-4-yl]-pyridin-2-yl}-acetamide (CBS-3595), a Dual p38α MAPK/PDE-4 Inhibitor with Activity against TNFα-Related Diseases” (J Med Chem, 2017).
Active and inactive are the calls of the source. The rule behind the calls is not given here.

Experiments:
Escherichia coli = assay: Genotoxicity in Escherichia coli in absence of S9 fraction by Ames test; type: toxicity
Outline: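 Bacterial reverse mutation (Ames) test in S. typhimurium and E. coli strains, run with and without S9 mix.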

[1] = Cmax in male Sprague-Dawley rat at 30 mg/kg, po by LC-MS/MS analysis; type: ADME, organism-based; parameters: dose 30 mg/kg, route oral; details: in vivo
Rattus norvegicus [2] = assay: In vivo inhibition of P38 MAPKalpha in Lewis rat assessed as decrease in LPS-stimulated TNFalpha level in serum at 10 mg/kg, po pretreated for 3 hrs followed by LPS addition measured after 1.5 hrs post dose; type: functional, organism-based
Outline: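 Lewis rats, n = 8/group: females dosed orally at 10 mg/kg at −1, −3 or −5 h relative to LPS challenge, plus one male group dosed at −1 h. Male and female vehicle controls were given at −1 h. Serum TNFα was measured after LPS and compared with vehicle.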

[3] = Drug metabolism in human urine assessed as 4-(4-(4-fluorophenyl)-1-methyl-2-(methylsulfinyl)-1H-imidazol-5-yl)pyridin-2-amine formation at 10 to 50 mg, po administered as single dose after 36 hrs; type: ADME, organism-based; details: in vivo
Outline: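 Healthy subjects, single oral dose. Urine collected at 0–6, 6–12, 12–24 and 24–36 h post dose and analysed for parent and metabolite. Excreted amount expressed relative to administered dose.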

[4] = Drug metabolism in human primary hepatocytes assessed as CBS-3728 formation at 10 to 100 uM; type: ADME, cell-based, Hepatocyte
[5] = Cmax in cynomolgus monkey at 20 mg/kg, po measured on day 1 and 27 post dose by LC-MS/MS analysis; type: ADME, organism-based, Macaca fascicularis; parameters: dose 20 mg/kg, route oral; details: in vivo
Outline: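 Within a 4-week oral toxicity study, Cynomolgus monkeys received 6, 12 or 20 mg/kg daily. Blood was sampled from 0.5 to 24 h post dose on days 1 and 27. Tmax, Cmax, T1/2 and AUC0–24 came from individual profiles of parent and metabolite.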

Homo sapiens = species on record: Homo sapiens; assay: Inhibition of PDE4 in human U937 cells assessed as [3H]cAMP hydrolysis at 1 uM relative to control; type: cell-based
[6] = AUC (0 to t) in mongrel dog at 30 mg/kg, po by LC-MS/MS analysis; type: ADME, organism-based, Canis lupus familiaris; details: in vivo
Outline: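 Two mongrel dogs received a single oral dose of 30 mg/kg. Blood was sampled from 0.25 to 24 h and plasma parent concentrations were determined.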

Serum = assay: Drug uptake in male Lewis rat serum at 10 mg/kg, po by LC-MS/MS analysis; type: ADME, organism-based; details: in vivo
Outline: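 Male Lewis rats were dosed orally at 10 mg/kg 1 h before an i.v. LPS challenge of 0.1 mg/kg. Serum drug concentration was measured 1.5 h after LPS.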

Mus musculus [7] = assay: In vivo inhibition of P38 MAPKalpha in BALB/c mouse assessed as decrease in LPS/GalN-stimulated TNFalpha level in plasma at 3 mg/kg, po administered via gavage pretreated for 1 hr followed by LPS/GalN addition measured after 1.5 hrs relative to control; type: functional
Outline: (§1)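 Male BALB/c mice, n = 6/group, given 3, 10 or 30 mg/kg orally by gavage 1 h before i.p. D-GalN (500 mg/kg) plus LPS (1.5 μg/kg). Blood was taken by cardiac puncture and plasma TNFα measured against a vehicle-only control.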

Cynomolgus monkey [8] = assay: Toxicity in cynomolgus monkey assessed as whitish vomiting at 6 to 20 mg/kg, po; type: organism-based, Macaca fascicularis; details: in vivo
Cynomolgus monkey [9] = assay: Toxicity in cynomolgus monkey assessed as induction of trchycardia at 6 to 20 mg/kg, po measured after 0.5 to 6 hrs post dose; type: organism-based, Macaca fascicularis; details: in vivo
Rattus norvegicus [10] = assay: Antiarthritic activity in Lewis rat assessed as decrease in collagen-induced arthritic score at 50 mg/kg, po qd administered for 10 days; type: functional, organism-based
Outline: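 Collagen-induced arthritis in male Lewis rats (5–6 per group). Groups received vehicle, dexamethasone 1 mg/kg, test item 50 mg/kg once daily, or 25 mg/kg twice daily for 10 days. Body weight, arthritic score and paw volume were monitored, and serum COMP was measured at the end.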

Mus musculus [11] = assay: In vivo inhibition of P38 MAPKalpha in BALB/c mouse assessed as decrease in LPS/GalN-stimulated TNFalpha level in plasma at 10 mg/kg, po administered via gavage pretreated for 1 hr followed by LPS/GalN addition measured after 1.5 hrs relative to control; type: functional; outline: as §1
[12] = Tmax in cynomolgus monkey at 20 mg/kg, po measured on day 1 and 27 post dose by LC-MS/MS analysis; type: ADME, organism-based, Macaca fascicularis; details: in vivo
Liver = assay: Drug metabolism in human liver microsomes assessed as 4-(4-(4-fluorophenyl)-1-methyl-2-(methylsulfinyl)-1H-imidazol-5-yl)pyridin-2-amine formation at 10 to 100 uM; type: ADME, microsome
Outline: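 Test compound incubated at 10, 30 and 100 μM with liver microsomes from rat, Cynomolgus monkey or human, and metabolites monitored.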

Bone marrow cell = assay: Clastogenicity in mouse bone marrow cells by microneucleus test; type: toxicity, cell-based
Outline: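 In vivo micronucleus test in mouse bone marrow.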

[13] = Cmax in Beagle dog at 40 mg/kg, po by LC-MS/MS analysis; type: ADME, organism-based, Canis lupus familiaris; parameters: dose 40 mg/kg, route oral; details: in vivo
Outline: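 Toxicokinetics from a maximum-tolerated-dose study in four Beagle dogs given 40 mg/kg orally. Plasma levels of both parent and its predominant metabolite were monitored.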

[14] = Tmax in Beagle dog at 40 mg/kg, po by LC-MS/MS analysis; type: ADME, organism-based, Canis lupus familiaris; details: in vivo
Rattus norvegicus [15] = assay: Toxicity in Sprague-Dawley rat assessed as increase in histopathological changes at 150 mg/kg, po administered via gavage for daily 28 days followed by 2 weeks off without dosing; type: organism-based; details: in vivo
Rattus norvegicus [16] = assay: Toxicity in rat assessed as excessive defecation at 30 to 300 mg/kg, po administered as single dose; type: organism-based; details: in vivo
[17] = molecular target: Casein kinase I isoform delta (Homo sapiens) (UniProt P48730); assay: Inhibition of CK1delta (unknown origin) at 10 uM relative to control
Casein kinase I isoform delta (Homo sapiens), sequence (P48730 whole entry, looked up, canonical isoform): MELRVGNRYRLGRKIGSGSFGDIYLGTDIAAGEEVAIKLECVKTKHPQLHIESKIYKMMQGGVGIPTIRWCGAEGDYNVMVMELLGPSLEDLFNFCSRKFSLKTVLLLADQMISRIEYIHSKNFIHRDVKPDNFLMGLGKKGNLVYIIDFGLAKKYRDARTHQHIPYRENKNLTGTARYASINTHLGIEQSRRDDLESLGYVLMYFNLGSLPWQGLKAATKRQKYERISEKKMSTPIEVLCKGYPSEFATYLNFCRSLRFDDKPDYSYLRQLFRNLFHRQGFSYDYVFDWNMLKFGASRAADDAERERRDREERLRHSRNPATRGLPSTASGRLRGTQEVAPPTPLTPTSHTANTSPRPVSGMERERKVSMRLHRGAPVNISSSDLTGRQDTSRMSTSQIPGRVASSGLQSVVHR

[18] = Tmax in male Sprague-Dawley rat at 30 mg/kg, po by LC-MS/MS analysis; type: ADME, organism-based; details: in vivo
Cynomolgus monkey [19] = assay: In vivo inhibition of P38 MAPKalpha in po dosed cynomolgus monkey assessed as decrease in TNFalpha level in LPS-stimulated whole blood pretreated for 4 weeks followed by ex vivo LPS addition measured on day 27; type: functional, organism-based; details: Macaca fascicularis
[20] = Drug uptake in LPS-stimulated female Lewis rat serum at 10 mg/kg, po pretreated for 5 hrs followed by LPS addition measured after 1.5 hrs post dose; type: ADME, organism-based; details: read-out: Drug uptake
Outline: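 Female Lewis rats, n = 8/group, dosed orally at 10 mg/kg at 1, 3 or 5 h before LPS challenge. Serum aliquots taken 1.5 h after LPS were used to measure drug concentration.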

[21] = AUC (0 to t) in female Sprague-Dawley rat at 30 mg/kg, po by LC-MS/MS analysis; type: ADME, organism-based; details: in vivo
Outline: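 Rats of each sex received a single oral dose of 30 mg/kg. Plasma concentration–time profiles of parent were determined separately for females and males.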

[22] = Drug metabolism in human primary hepatocytes assessed as CBS-3733 formation at 10 to 100 uM; type: ADME, cell-based, Hepatocyte
Cynomolgus monkey [23] = assay: Toxicity in cynomolgus monkey assessed as decrease in PQ at 6 to 20 mg/kg, po; type: organism-based, Macaca fascicularis; details: in vivo
[24] = molecular target: Rho-associated protein kinase 2 (Homo sapiens) (UniProt O75116); assay: Inhibition of ROCK-2 (unknown origin) at 10 uM
Rho-associated protein kinase 2 (Homo sapiens), sequence (O75116 whole entry, looked up): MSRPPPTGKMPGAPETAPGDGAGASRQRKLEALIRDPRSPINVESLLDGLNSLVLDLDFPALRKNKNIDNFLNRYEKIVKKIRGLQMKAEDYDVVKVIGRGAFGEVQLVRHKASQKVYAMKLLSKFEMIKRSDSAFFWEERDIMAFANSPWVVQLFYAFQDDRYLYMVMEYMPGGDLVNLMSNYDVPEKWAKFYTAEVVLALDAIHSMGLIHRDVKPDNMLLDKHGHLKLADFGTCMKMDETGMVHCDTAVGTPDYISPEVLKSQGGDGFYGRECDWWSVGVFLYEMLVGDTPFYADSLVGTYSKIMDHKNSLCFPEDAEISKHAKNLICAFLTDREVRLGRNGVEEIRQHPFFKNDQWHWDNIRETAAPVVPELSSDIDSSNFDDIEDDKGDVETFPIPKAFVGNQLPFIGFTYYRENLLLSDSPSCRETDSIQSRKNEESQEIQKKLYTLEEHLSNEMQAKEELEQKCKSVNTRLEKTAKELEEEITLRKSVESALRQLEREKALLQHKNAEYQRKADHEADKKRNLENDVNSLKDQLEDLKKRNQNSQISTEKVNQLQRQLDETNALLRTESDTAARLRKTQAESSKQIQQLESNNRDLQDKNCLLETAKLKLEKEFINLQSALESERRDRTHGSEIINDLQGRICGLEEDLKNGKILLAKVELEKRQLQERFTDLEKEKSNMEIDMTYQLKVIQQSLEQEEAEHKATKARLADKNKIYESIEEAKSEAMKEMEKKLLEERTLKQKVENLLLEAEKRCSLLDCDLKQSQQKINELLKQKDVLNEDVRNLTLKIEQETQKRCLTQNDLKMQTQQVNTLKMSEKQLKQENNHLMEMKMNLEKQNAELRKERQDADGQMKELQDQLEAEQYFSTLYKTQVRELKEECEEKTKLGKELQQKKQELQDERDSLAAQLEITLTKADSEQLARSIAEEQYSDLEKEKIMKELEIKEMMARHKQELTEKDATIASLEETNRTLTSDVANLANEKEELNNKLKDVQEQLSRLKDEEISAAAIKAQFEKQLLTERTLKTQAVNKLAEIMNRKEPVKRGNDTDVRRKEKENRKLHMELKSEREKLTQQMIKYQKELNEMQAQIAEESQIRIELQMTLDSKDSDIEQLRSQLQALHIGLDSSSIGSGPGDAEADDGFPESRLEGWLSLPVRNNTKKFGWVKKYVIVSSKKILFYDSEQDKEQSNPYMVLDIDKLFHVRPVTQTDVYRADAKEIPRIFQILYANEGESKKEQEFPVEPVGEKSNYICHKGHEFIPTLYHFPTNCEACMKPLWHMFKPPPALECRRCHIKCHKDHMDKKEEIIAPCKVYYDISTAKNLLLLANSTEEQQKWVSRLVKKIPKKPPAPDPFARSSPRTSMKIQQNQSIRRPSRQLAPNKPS

[25] = molecular target: Mitogen-activated protein kinase 12 (Homo sapiens) (UniProt P53778); assay: Inhibition of p38MAPK gamma (unknown origin) at 10 uM relative to control
Mitogen-activated protein kinase 12 (Homo sapiens), sequence (P53778 whole entry): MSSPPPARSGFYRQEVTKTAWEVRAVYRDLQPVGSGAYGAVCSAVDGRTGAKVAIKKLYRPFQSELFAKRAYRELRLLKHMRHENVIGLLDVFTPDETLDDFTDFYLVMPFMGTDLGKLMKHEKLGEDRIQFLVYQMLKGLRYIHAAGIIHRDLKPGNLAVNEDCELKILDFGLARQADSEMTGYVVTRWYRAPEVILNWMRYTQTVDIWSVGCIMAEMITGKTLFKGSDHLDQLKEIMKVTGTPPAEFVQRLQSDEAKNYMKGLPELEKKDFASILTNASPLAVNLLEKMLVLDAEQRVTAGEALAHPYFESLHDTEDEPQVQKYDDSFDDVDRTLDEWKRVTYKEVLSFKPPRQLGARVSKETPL

SMILES: CC(=O)Nc1cc(-c2c(-c3ccc(F)cc3)nc([S+](C)[O-])n2C)ccn1 (stereo not given)
- Activity (Escherichia coli): Non-Toxic
- Cmax [1]: 3.4 µM
- inhibition (Rattus norvegicus [2]): Active
- Drug excretion [3]: 6 %ID
- Drug metabolism [4]: Metabolite_Detected
- Cmax [5]: 8.4 µM
- inhibition (Homo sapiens): 73%
- AUC(0-t) [6]: 95 µM·h
- Drug uptake (Serum): 689 ng/mL
- inhibition in vivo at 3 mg/kg (Mus musculus [7]): 82%
- Activity (Cynomolgus monkey [8]): Toxic
- Activity (Cynomolgus monkey [9]): Toxic
- Activity (Rattus norvegicus [10]): Active
- inhibition in vivo at 10 mg/kg (Mus musculus [11]): 84%
- Tmax [12]: 4 h
- Drug metabolism (Liver): Metabolite_Detected
- Activity (Bone marrow cell): Non-Toxic
- Cmax [13]: 15.6 µM
- Tmax [14]: 1.5 h
- Activity (Rattus norvegicus [15]): Toxic
- Activity (Rattus norvegicus [16]): Toxic
- inhibition [17]: 94%
- Tmax [18]: 30 min
- inhibition (Cynomolgus monkey [19]): Dose-dependent effect
- concentration at 1.5 h [20]: 871 ng/mL
- AUC(0-t) [21]: 40.9 µM·h
- Drug metabolism [22]: Metabolite_Detected
- Activity (Cynomolgus monkey [23]): Toxic

SMILES: Cn1c([S+](C)[O-])nc(-c2ccc(F)cc2)c1-c1ccnc(N)c1 (stereo not given)
- inhibition [24]: inactive
- inhibition [25]: inactive
